Screening results as filed in PubChem BioAssay.
Only some compounds are listed: those with a hit (about 3.5% of all), similar ones and a draw of the others.
MrgX1 ag: human MrgX1 receptor agonism, primary screen; AID 588627; B-score at 10 µM; Q96LB2; MrgX1-HEK293 cells, Fluo-4 calcium fluorescence, agonist mode; hits give high values; 0.44% of 310,000 active;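 active = calcium response B-score plate-corrected fluorescence ratio at least 3 library SD, with starting fluorescence B-score inside 5 SD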
Target sequence (Q96LB2 whole entry, looked up): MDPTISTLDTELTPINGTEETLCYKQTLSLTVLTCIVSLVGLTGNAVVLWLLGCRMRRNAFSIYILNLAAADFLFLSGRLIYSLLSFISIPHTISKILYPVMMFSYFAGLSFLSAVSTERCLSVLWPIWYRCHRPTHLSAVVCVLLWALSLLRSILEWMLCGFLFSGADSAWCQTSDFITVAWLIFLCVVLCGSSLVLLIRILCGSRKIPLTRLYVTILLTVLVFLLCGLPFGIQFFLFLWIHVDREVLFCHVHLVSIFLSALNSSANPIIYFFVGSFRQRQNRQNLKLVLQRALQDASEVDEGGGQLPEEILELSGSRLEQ
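Material: MrgX1-expressing HEK293 cells / Dosing: compound as first of three additions / Incubation: overnight seeding, then 1 h dark dye loading / Signal: Fluo-4 NW calcium fluorescence / Evaluation: B-scored fluorescence response ratio / Benchmarks: positive and negative control wells on each plate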
MrgX1 antag: human MrgX1 receptor antagonism, primary screen | Q96LB2 | MRGX1-HEK293 calcium flux, Fluo-4, BAM8-22 antagonism; hits give low values | B-score at 10 µM | 1.3% of 310,000 active | AID 588676;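 active = calcium-response B-score plate-corrected more than 3 library SD below zero, starting fluorescence within 5 deviations, no agonist response on first addition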;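 note: peak minus trough fluorescence over baseline after final BAM8-22 challenge near maximal dose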
RGS4 block: human RGS4 inhibition. 0.45% of 310,000 active. AID 463165. B-score at 10 µM. P49798. HEK293 M3R/RGS4 inducible, Fluo-4 calcium flux; hits give high values; triggered by carbachol at its EC20;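 active = B-score, a plate-corrected calcium signal, over three deviations above library mean, with baseline fluorescence within five deviations of library mean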;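 note: RGS4 expression induced by doxycycline in cells with stable M3 receptor; B-score is computed from the integrated fluorescence ratio over baseline after carbachol; higher B-score means a larger calcium signal and so more RGS4 inhibition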
Target sequence (P49798 whole entry, looked up): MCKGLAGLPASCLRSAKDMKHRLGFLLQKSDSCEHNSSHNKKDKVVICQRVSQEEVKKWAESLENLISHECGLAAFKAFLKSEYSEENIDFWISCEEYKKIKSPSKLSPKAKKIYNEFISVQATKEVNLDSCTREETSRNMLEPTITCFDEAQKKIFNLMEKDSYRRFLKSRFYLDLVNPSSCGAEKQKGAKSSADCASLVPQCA
MrgX1 allo act: allosterically activates human MrgX1 receptor signaling | MrgX1-HEK293, Fluo-4 calcium flux, FDSS; hits give high values | B-score at 10 µM | Q96LB2 | 0.63% of 310,000 active;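 active = plate-corrected calcium response at least 3 library SD above typical, normal starting fluorescence, not activating the receptor alone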;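 note: compound read alongside a low EC10 to EC30 dose of BAM8-22 agonist; peak minus trough fluorescence over baseline measured at the second addition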
RGS4 pot: potentiators or activators of RGS4; HEK293 M3R/inducible RGS4, carbachol calcium flux Fluo4; hits give low values; B-score at 10 µM; 0.92% of 310,000 active; AID 463111;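 active = B-score of the integrated calcium signal more than 4 SD below the library mean, with starting fluorescence not abnormally high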;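 note: negative B-score means reduced calcium response which marks RGS4 activation or potentiation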
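System – HEK293 FlpIn-TREx cells, stable M3R, doxycycline-inducible RGS4 · Reagent – ECmax carbachol challenge · Times – compound preincubation 20 min at room temperature before agonist · Technique – Fluo4 fluorescence kinetic imaging of calcium · Measure – B score of integrated Fluo4 ratio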
Large screens that a line does not name were inactive.

COc1cccc(CN(C)C(=O)c2cc(COc3c(F)cccc3F)on2)c1	none
O=C(NNC(=O)c1cc(-c2cccc(Br)c2)nc2ccccc12)c1csc(N2CCOCC2)n1	RGS4 pot -7.56
COc1ccc(C)cc1Nc1nc(N)c2cc(OC)c(OC)cc2n1	MrgX1 antag -4.5
CCOC(=O)CC1(NC(=O)C2CCC(=O)N(Cc3ccccc3F)C2)CCCCC1 (stereo unspecified)	none
CC(Sc1n[nH]c(N)n1)C(=O)Nc1cccc(S(=O)(=O)N2CCOCC2)c1 (stereo unspecified)	none
CCOc1ccc(C(=O)OCn2nnc3ccccc3c2=O)cc1OC	MrgX1 antag -7.6
CCCC(C(=O)NCc1ccco1)N(C(=O)CNS(=O)(=O)c1ccc(Cl)cc1)C1CCCC1 (stereo unspecified)	MrgX1 antag -6.7
COc1ccc2ccccc2c1/C=N/NC(=O)c1nnn(-c2nonc2N)c1C(C)C	RGS4 pot -7.1
Cc1noc(C)c1CSc1ccccc1C(=O)O	none
COc1ccccc1NC1=C(Cl)C(=O)N(C2CCCCC2)C1=O	MrgX1 allo act 7.6
COc1ccc(N2C(=O)CSC2c2ccc3c(c2)OCO3)c(OC)c1 (stereo unspecified)	none
Cc1ccc(SCc2nc3ncccn3c2Br)cc1	RGS4 pot -7.6
O=C1NC(O)(c2ccccc2)Oc2ccccc21 (stereo unspecified)	none
CCOC(=O)c1ccc(NS(=O)(=O)c2cn(C)cn2)cc1	none
CCN1/C(=C/C=C/c2oc3ccc4ccccc4c3[n+]2CC)Oc2ccc3ccccc3c21	MrgX1 antag -7.8, RGS4 pot -9
CN(C(=O)C1CCCN(c2ncnc3c2nc2n3CCCCC2)C1)c1cccc(Cl)c1 (stereo unspecified)	none
Cc1cc(=O)c2cc3nc(-c4cccnc4)oc3c(Br)c2o1	none
COc1ccc(C[C@H]2CN3C(=NC[C@H]3Cc3ccccc3)N2CCNC(=O)c2ccc(C)c(Br)c2)cc1	MrgX1 antag -5.1
COCCNC(=O)c1sc2nc(-c3ccccc3)cn2c1C	none
CC(C)NC(=O)c1cc2cc(Br)ccc2oc1=O	none
COC(=O)CNC(=O)Cn1nc(C)c([N+](=O)[O-])c1C	MrgX1 allo act 11.7
CN(Cc1ccon1)C(=O)C1CCN(C2CCN(CCCc3ccccc3)CC2)CC1	none
C=CCN(C(=O)c1oc2c(Cl)cc(C)cc2c1C)C1CCS(=O)(=O)C1 (stereo unspecified)	none
O=C(NCc1ccncc1)/C(=N/O)c1ccccc1	MrgX1 antag -5.7
CCN(CC)c1ccc2cc(/C(N)=N/NC(=O)c3cccs3)c(=O)oc2c1	MrgX1 allo act 27
CC(C)n1nc(C(=O)Nc2cccc(S(=O)(=O)NCc3ccco3)c2)c2ccccc2c1=O	RGS4 pot -7.2
O=C1/C(=C/C=C/c2ccco2)SC(=S)N1c1ccc(O)cc1	MrgX1 allo act 16
CC(=O)Nc1ccc(S(=O)(=O)Nc2cc(-c3ccccc3)nn2C)cc1	none
O=C(CSc1n[nH]c(Cc2ccccc2)n1)Nc1ccccc1Br	none
COc1ccc(/C=C/C(=O)NCC2COc3ccccc3O2)cc1OC (stereo unspecified)	MrgX1 antag -7.06
CCCCn1c(SCC(=O)Nc2ccc(OC)cc2)nc2ccc(N3CCOCC3)cc2c1=O	none
O=C(Nc1cccc(F)c1)/C(=C\c1cccnc1)NC(=O)c1cccs1	MrgX1 antag -5.5
CCOC(=O)C1(CCOc2ccccc2)CCN(Cc2ccc(OC)c(COC)c2)CC1	MrgX1 antag -4.68
O=[N+]([O-])c1ccc(OCCCCCN2CCOCC2)cc1	none
CC(C)CC(=O)NC(NC(=S)Nc1sc2c(c1C#N)CCCC2)C(Cl)(Cl)Cl (stereo unspecified)	MrgX1 antag -4.5
CCCCc1c(O)c2cccc3c2n(c1=O)CCC3	none
CC(C)=CCc1c(O)cc2oc3c(CC=C(C)C)c(O)c(O)c(CC=C(C)C)c3c(=O)c2c1O	MrgX1 antag -5.64
CC(C)CNC(=S)NC(=O)c1ccc([N+](=O)[O-])cc1	MrgX1 allo act 10
CCc1ccc(Nc2n[n+](-c3ccccc3)c(/C=C/c3ccccc3)s2)cc1	MrgX1 allo act 7.4
Cc1onc(-c2c(Cl)cccc2Cl)c1C(=O)NN1CCCCCC1	RGS4 pot -8.44
CCN1C(=O)[C@@H]2Cc3c([nH]c4ccccc34)C(c3ccc(OC)cc3)N2C1=S (stereo partly specified)	MrgX1 antag -4.5
N#Cc1c(NC(=S)NC(=O)c2ccccc2)sc2c1CCN(CCc1ccccc1)C2	MrgX1 ag 58
O=C(O)c1cccc(NC(=S)NC(=O)c2ccc(-c3ccc(Cl)cc3)o2)c1	none
COC(=O)c1ccc2c(c1)C(C)(C)C(/C=C/c1ccc(OC)c(OC)c1OC)=[N+]2C	MrgX1 antag -6.5
O=C(O)/C=C/c1ccc([N+](=O)[O-])o1	MrgX1 antag -5.2
COc1cc(OC)c(NC(=O)C2CC(=O)N(c3ccc4c(c3)OCCO4)C2)cc1Cl (stereo unspecified)	none
CC(OC(=O)c1ccc(Cl)nc1)C(=O)NC1(C#N)CCCCC1 (stereo unspecified)	none
Cc1[nH]c(C)c(S(=O)(=O)N2CCN(c3ccccc3F)CC2)c1C(=O)N1CCCC1	none
CC(C)c1nn2c(N)c(/C=C3\C=Nc4ccccc43)c(=O)nc2s1	MrgX1 allo act 13
CCN(CC)c1ccc(/C=C2\SC(N)=NC2=O)cc1	MrgX1 ag 33
C=CCn1c(-c2ccc([N+](=O)[O-])cc2)n[nH]c1=S	RGS4 pot -7.68
COc1nc(Nc2cccc(F)c2)nc(OC)n1	none
COc1ccc(-c2noc(CCC(=O)N3CCN(c4cc(C)ccc4C)CC3)n2)cc1	RGS4 pot -7
CCC(NC(C)C)C(O)c1ccc(O)c2[nH]c(=O)ccc12 (stereo unspecified)	MrgX1 ag 28.1
O=C(O)c1ccc(NNC(=S)Nc2cc(C(F)(F)F)ccc2Cl)cc1	none
CCCCOc1ccc(C(=O)CCN2CCOCC2)cc1	none
CN(C)c1ccc(-c2sc(Nc3ccccc3)n[n+]2-c2ccc(F)cc2)cc1	MrgX1 ag 47
CCCN1CCC(NC(=S)Nc2cccc(Cl)c2Cl)CC1	none
CCOc1ccc(-c2[nH]ncc2-c2ccc(Cl)cc2)c(O)c1	MrgX1 antag -13, MrgX1 allo act 13
